In brackets after ≈: the same amount, converted by molar mass.
Assays:
Assay type in all cases: functional
[1] = test system: Haemophilus influenzae; assay: Antibacterial activity against Haemophilus influenzae type b ATCC 49247 incubated for 24 hrs by M7-A9 microdilution method; conditions: type b ATCC 49247, 24 h
Method in brief: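 CLSI M7-A9 broth microdilution against H. influenzae ATCC 49247. Compounds held as 2 mg/mL DMSO stocks, diluted 2-fold in Mueller–Hinton broth across 50 to 0.1 μg/mL. Wells received inoculum standardized to 0.5 McFarland and were run in triplicate. After 24 h at 37 °C, MIC taken as the lowest concentration preventing visible turbidity. Ciprofloxacin served as positive control.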

[2] = test system: Haemophilus influenzae; assay: Bactericidal activity against Haemophilus influenzae type b ATCC 49247 incubated for 24 hrs followed by transferring to freshly prepared broth medium and measured after 24 hrs by M7-A9 microdilution method; conditions: type b ATCC 49247, 24 h
[3] = test system: Haemophilus influenzae; assay: Ratio of MBC to MIC for Haemophilus influenzae type b ATCC 49247 by M7-A9 microdilution method

Row | SMILES | MIC [1] [µg/mL] | MBC [2] [µg/mL] | Ratio [3]
1 | CC1(C)CC[C@]2(C(=O)O)CC[C@]3(C)C(=CC[C@@H]4[C@@]5(C)CC[C@H](O)[C@@](C)(CO)[C@@H]5[C@H](O)C[C@]43C)[C@@H]2C1 | 18.8 (≈ 38.5 µM) | 50 (≈ 102 µM) | 2.7
2 | C/C=C1/CO[C@H](O)[C@H]2C(=O)N3CCc4c([nH]c5ccccc45)[C@@H]3C[C@@H]12 | 4.7 (≈ 13.9 µM) | 12.5 (≈ 36.9 µM) | 2.7
3 | C/C=C(/C=O)c1cc2n(c(=O)c1O)CCc1c-2[nH]c2ccccc12 | 50 (≈ 156 µM) | > 50 | >1
4 | C[C@H]1OC=C2C(=O)N3CCc4c([nH]c5ccccc45)[C@@H]3C[C@H]2[C@@H]1C=O | 3.1 (≈ 9.22 µM) | 12.5 (≈ 37.2 µM) | 4
5 | CC(O)c1coc2c(=O)n3c(cc12)-c1[nH]c2ccccc2c1CC3 (centres undefined) | 25 (≈ 78 µM) | 50 (≈ 156 µM) | 2
6 | C[C@H]1[C@H](C)CC[C@]2(C(=O)O)CC[C@]3(C(=O)O)C(=CC[C@@H]4[C@@]5(C)CC[C@H](O)C(C)(C)[C@@H]5CC[C@]43C)[C@H]12 | 25 (≈ 51.4 µM) | > 50 | >2
7 | CC1(C)CC[C@]2(C(=O)O)CC[C@]3(C)C(=CC[C@@H]4[C@@]5(C)CC[C@H](O)[C@@](C)(CO)[C@@H]5[C@H](O)C[C@]43C)[C@@H]2[C@@H]1O | 18.8 (≈ 37.2 µM) | 50 (≈ 99.1 µM) | 2.7
8 | C[C@@H]1CC[C@]2(C(=O)O)CC[C@]3(C)C(=CC[C@@H]4[C@@]5(C)CC[C@@H]6OC([C@H]7[C@@H]8C[C@H]9c%10[nH]c%11ccccc%11c%10CCN9C(=O)C8=CO[C@@H]7C)OC[C@]6(CO)[C@@H]5CC[C@]43C)[C@@H]2[C@]1(C)O (some centres undefined) | 25 (≈ 30.4 µM) | 50 (≈ 60.7 µM) | 2
9 | C[C@H]1[C@H](C)CC[C@]2(C(=O)O)CC[C@]3(C(=O)O)C(=CC[C@@H]4[C@@]5(C)CCC(=O)C(C)(C)[C@@H]5CC[C@]43C)[C@H]12 | 18.8 (≈ 38.8 µM) | 50 (≈ 103 µM) | 2.7
10 | COC(OC)[C@H]1[C@@H]2C[C@H]3c4[nH]c5ccccc5c4CCN3C(=O)C2=CO[C@@H]1C | 50 (≈ 131 µM) | > 50 | >1
11 | C/C=C1/COC(=O)[C@H]2C(=O)N3CCc4c([nH]c5ccccc45)[C@@H]3C[C@@H]12 | 4.7 (≈ 14 µM) | 12.5 (≈ 37.2 µM) | 2.7
12 | O=C(O)c1cn(C2CC2)c2cc(N3CCNCC3)c(F)cc2c1=O [CIPROFLOXACIN] | 1.6 (≈ 4.83 µM) | 1.6 (≈ 4.83 µM) | 1
13 | C[C@@H]1CC[C@]2(C(=O)O)CC[C@]3(C)C(=CC[C@@H]4[C@@]5(C)CC[C@H](O)C(C)(C)[C@@H]5CC[C@]43C)[C@@H]2[C@]1(C)O [POMOLIC ACID] | 18.8 (≈ 39.8 µM) | 50 (≈ 106 µM) | 2.7

Reference: ChEMBL document CHEMBL4414555, “Constituents from Nauclea latifolia with Anti-Haemophilus influenzae Type b Inhibitory Activities” (2019)
